Assay [1] deals with T1, fluorescein-labeled WIL-FL LC dimer (WIL-FL*) (Homo sapiens, UniProt P01721, K101C). To be noted: previous study; cited from earlier work.
For assay [2], the target named is fluorescein-labeled WIL-FL* T46L/F49Y LC dimer (Homo sapiens, UniProt P01721, K101C/T66L). The experiment in a line: protease-coupled fluorescence polarization. The class given is biochemical. To be noted: for increased potency compared to stabilizer 1 in the PCFP assays (up to): highest ratio across the two PCFP assays (WIL-FL* and WIL-FL* T46L/F49Y). On the technique in general: In fluorescence polarisation assays a small probe gives low polarisation when free and higher when bound to something large.

The target of assay [3] is T1, fluorescein-labeled WIL-FL LC dimer (WIL-FL*). The experiment in a line: protease-coupled fluorescence polarization. The class given is biochemical.
Assay [4] concerns FL LC dimers. To be noted: cited from earlier work.
In assay [5] the test system is unlabeled WIL-FL LC dimer. Put plainly: proteinase K sensitivity assay, single dose. The class given is biochemical, human. To be noted: 10 μM stabilizer. The method, boiled down: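 Unlabelled WIL-FL LC dimer (2.5 μM) was treated with test compound (10 μM) and proteinase K (50 nM) for 2 h at 37 °C. Remaining intact dimer was quantified by size-exclusion chromatography. Fold protection is the fraction of dimer remaining with compound, corrected for residual dimer in the vehicle (1% DMSO) control. Mean of ≥3 independent replicates ± 1 SD.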

Sequence of fluorescein-labeled WIL-FL* T46L/F49Y LC dimer (P01721 20-117 T66L/K101C): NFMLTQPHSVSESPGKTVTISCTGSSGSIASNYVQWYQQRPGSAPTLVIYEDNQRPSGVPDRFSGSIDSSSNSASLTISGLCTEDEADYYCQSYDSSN
T1 sequence (P01721 20-117 K101C): as the sequence (P01721 20-117 T66L/K101C) above, with L47T counted along it

Regarding `CCN(CC)c1ccc2c(C)c(CCOC(=O)NCc3ccccc3)c(=O)oc2c1` [2-(7-(diethylamino)-4-methyl-2-oxo-2H-chromen-3-yl)ethyl benzylcarbamate], the “improved potency compared to 1 in the PCFP assays” value in assay [1] is “more than ten-fold”.
Consider `CCN(CC)c1ccc2c(C)c(CCNC(=O)NCc3cccc(-c4c[nH]cn4)c3)c(=O)oc2c1` [Compound 21], for which, in assay [2], the “increased potency compared to stabilizer 1 in the PCFP assays (up to)” value is reported as “up to 56 fold”.
For `CCN(CC)c1ccc2c(C)c(CCNC(=O)CCc3ccccc3)c(=O)oc2c1` [Compound 16], in assay [3] (PCFP dose-response (Figure S3)), the “maximal fluorescence polarization compared to compound 1” value is listed as “lower”.
On to `CN(C)c1ccc2nc3ccc(=[N+](C)C)cc-3sc2c1` [methylene blue], for which the “stabilization of FL LC dimers” value in assay [4] is “do not stabilize FL LC dimers”.
On to `O=C(O)c1cc(/N=N/c2ccc(S(=O)(=O)Nc3ccccn3)cc2)ccc1O` [sulfasalazine], for which, in assay [4], the “stabilization of FL LC dimers” value is given as “do not stabilize FL LC dimers”.
Consider `CCN(CC)c1ccc2c(C)c(CCNC(=O)NCc3ccc4ccccc4c3)c(=O)oc2c1` [Compound 23], for which, in assay [2], the “increased potency compared to stabilizer 1 in the PCFP assays (up to)” value is reported as not above 150 fold.
Turning to `CCN(CC)c1ccc2c(C)c(CCC(=O)NCCc3cccnc3)c(=O)oc2c1` [Compound 11], the “increase in fold protection for unlabeled WIL-FL compared to stabilizer 1” value in assay [5] was found to be 0.33. In addition, in assay [3] (ratio of EC50 values), the “potency increase for WIL-FL* compared to stabilizer 1” value turned out to be 2.6 fold. For the same molecule, the “potency increase for WIL-FL* T46L/F49Y compared to stabilizer 1” value in assay [2] (ratio of EC50 values) is reported as “two-fold”.

The values above are taken from PMC8857066 (Bioorganic & medicinal chemistry letters, 2022).
